Test results published in ChEMBL document CHEMBL1152325, “Antioxidant and anticholinesterase activity evaluation of ent-kaurane diterpenoids from Sideritis arguta” (J Nat Prod, 2009).

Assays:
[1] = Antioxidant activity against beta-carotene and linoleic acid assessed as inhibition of bleaching of beta-carotene; type: functional
Method in brief: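 β-Carotene–linoleic acid model system on extracts and isolated diterpenoids. Bleaching inhibition was measured at four concentrations in triplicate, reported as mean ± SD. IC50 in µg/mL.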

Cholinesterase = Cholinesterase (Homo sapiens, UniProt P06276); experiment: Inhibition of BChE by spectrophotometry
Acetylcholinesterase = Acetylcholinesterase (Homo sapiens, UniProt P22303); experiment: Inhibition of AChE by spectrophotometry
[2] = test system: Radical scavenging activity; experiment: Antioxidant activity assessed as DPPH radical scavenging activity; type: functional
Method in brief: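 DPPH free-radical scavenging by the Blois method on extracts and diterpenoids. Tested at four concentrations in triplicate analyses, given as mean ± SD. Results expressed as IC50 (µg/mL).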

[3] = Antioxidant activity assessed as superoxide radical scavenging activity by phenazin methosulphate-NADH-NBT assay; type: functional
Method in brief: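 Superoxide-anion scavenging by the NADH-PMS-NBT method after Liu et al. Extracts and diterpenoids were tested at four concentrations in triplicate, as mean ± SD. IC50 reported in µg/mL.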

Acetylcholinesterase, sequence (P22303 whole entry): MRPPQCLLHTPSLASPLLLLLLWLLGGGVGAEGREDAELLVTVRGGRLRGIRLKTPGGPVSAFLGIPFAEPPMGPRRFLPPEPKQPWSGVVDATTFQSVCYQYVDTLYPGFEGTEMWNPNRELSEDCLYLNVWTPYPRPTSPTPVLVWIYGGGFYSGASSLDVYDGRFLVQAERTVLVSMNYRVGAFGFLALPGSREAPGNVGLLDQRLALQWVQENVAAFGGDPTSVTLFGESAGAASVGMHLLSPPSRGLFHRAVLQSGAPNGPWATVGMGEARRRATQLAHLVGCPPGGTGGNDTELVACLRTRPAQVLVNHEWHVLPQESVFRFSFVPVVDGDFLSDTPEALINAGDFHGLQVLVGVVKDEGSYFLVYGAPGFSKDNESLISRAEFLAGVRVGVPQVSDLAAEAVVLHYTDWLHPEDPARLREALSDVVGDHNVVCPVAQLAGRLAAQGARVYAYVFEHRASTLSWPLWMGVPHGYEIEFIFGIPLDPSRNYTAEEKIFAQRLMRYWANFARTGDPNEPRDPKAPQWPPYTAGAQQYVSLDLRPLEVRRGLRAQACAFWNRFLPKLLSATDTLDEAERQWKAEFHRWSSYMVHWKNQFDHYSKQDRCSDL
Cholinesterase, sequence (P06276 whole entry): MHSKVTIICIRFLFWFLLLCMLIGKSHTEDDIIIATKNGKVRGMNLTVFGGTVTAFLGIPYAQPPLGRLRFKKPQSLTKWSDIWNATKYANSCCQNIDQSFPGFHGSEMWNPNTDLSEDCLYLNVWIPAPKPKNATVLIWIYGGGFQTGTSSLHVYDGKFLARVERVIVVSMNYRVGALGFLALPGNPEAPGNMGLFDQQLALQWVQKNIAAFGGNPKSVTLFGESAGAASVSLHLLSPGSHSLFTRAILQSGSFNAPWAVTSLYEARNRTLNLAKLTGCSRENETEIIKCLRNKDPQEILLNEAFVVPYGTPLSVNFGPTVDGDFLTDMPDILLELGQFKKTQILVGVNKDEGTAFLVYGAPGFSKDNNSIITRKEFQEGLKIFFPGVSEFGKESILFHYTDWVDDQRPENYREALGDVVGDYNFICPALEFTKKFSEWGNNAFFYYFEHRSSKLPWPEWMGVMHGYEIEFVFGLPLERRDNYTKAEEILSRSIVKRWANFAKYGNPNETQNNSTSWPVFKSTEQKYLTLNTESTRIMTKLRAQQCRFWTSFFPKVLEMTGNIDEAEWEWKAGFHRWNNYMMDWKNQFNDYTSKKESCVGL

Row | Molecule | IC50 ([1]; read-out: IC50) [µM] | IC50 (Cholinesterase) [µM] | IC50 (Acetylcholinesterase; read-out: IC50) [µM] | IC50 ([2]; read-out: IC50) [µM] | IC50 ([3]; read-out: IC50) [µM] | IC50 (Acetylcholinesterase) | IC50 [1] [µg/mL] | IC50 [2] | IC50 [3]
1 | ent-7alpha-acetoxy-15alpha,18-dihydroxykaur-16-ene | > 200 | > 200 | > 200 | > 200 | > 200 | – | – | – | –
2 | C=C1[C@@H]2CC[C@H]3[C@]4(C)CCC[C@](C)(CO)[C@@H]4C[C@H](O)[C@]3(C2)[C@@H]1O [EUBOTRIOL] | > 200 | 98.1 | – | > 200 | > 200 | Not Active | – | – | –
3 | C=C1C[C@]23C[C@H]1CC[C@H]2[C@]1(C)CCC[C@](C)(CO)[C@@H]1C[C@@H]3O | – | 21.1 | 22.8 | – | – | – | 43.1 | Not Active | Not Active
4 | C[C@]1(CO)CCC[C@]2(C)[C@H]1C[C@H](O)[C@@]13C[C@@H](CC[C@@H]21)[C@]1(C)O[C@@H]13 [SIDEROXOL] | > 200 | 25 | 14.5 | > 200 | > 200 | – | – | – | –
5 | Cc1c(C)c2c(c(C)c1O)CC[C@@](C)(CCC[C@H](C)CCC[C@H](C)CCCC(C)C)O2 [ALPHA-TOCOPHEROL] | – | – | – | – | – | – | 2.1 | 12.26 µg/mL | –
6 | CC(=O)OC[C@@]1(C)CCC[C@]2(C)[C@H]1C[C@H](OC(C)=O)[C@@]13C[C@@H](CC[C@@H]21)[C@](C)(O)C3 [DIACETYLDISTANOL] | > 200 | 176 | – | > 200 | > 200 | Not Active | – | – | –
7 | EUBOL | > 200 | 23.2 | – | > 200 | > 200 | Not Active | – | – | –
8 | COc1ccc(O)c(C(C)(C)C)c1.COc1ccc(O)cc1C(C)(C)C [BUTYLATED HYDROXYANISOLE] | – | – | – | – | 27.1 | – | 1.5 | 5.88 µg/mL | –
9 | Cc1cc(C(C)(C)C)c(O)c(C(C)(C)C)c1 [BUTYLATED HYDROXYTOLUENE] | – | – | – | – | – | – | 1.3 | 66.73 µg/mL | –
